Experimental data: ChEMBL document CHEMBL1126160, “Synthesis and structure-activity relationships of 7-diazabicycloalkylquinolones, including danofloxacin, a new quinolone antibacterial agent for veterinary medicine” (J Med Chem, 1992)
Converted amounts (≈) assume the structure as drawn.

Tests used:
Assay type in all cases: functional
Trueperella pyogenes = assay: In vitro antibacterial activity against anaerobically grown Actinomyces pyogenes (14D002)
Summary of the method: (§1)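 Agar dilution MICs. Anaerobic strains were tested on tryptose agar with 5% bovine blood and incubated 48 h at 39 °C in an anaerobe chamber under N2/CO2/H2 (80:10:10).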

Phocaeicola vulgatus = assay: In vitro antibacterial activity against anaerobically grown Bacteroides vulgatus (78D029); summary of the method: as §1
[1] = system: Bordetella bronchiseptica; assay: In vitro antibacterial activity against aerobically grown Bordetella bronchiseptica (73A009)
Summary of the method: (§2)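 Agar dilution MICs. Aerobic strains were tested on brain heart infusion agar and incubated aerobically at 37 °C for 18–20 h.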

[2] = In vitro evaluation for antibacterial activity against anaerobically grown Treponema hyodysenteriae (94A007); details: Brachyspira hyodysenteriae
Escherichia coli [3] = assay: In vitro antibacterial activity against aerobically grown Escherichia coli (51A538); summary of the method: as §2
Pasteurella multocida = assay: In vitro antibacterial activity against aerobically grown Pasteurella multocida (59A006); summary of the method: as §2
Clostridium perfringens = assay: microbe, parasite or virus in culture
[4] = system: Actinobacillus pleuropneumoniae; assay: In vitro antibacterial activity against anaerobically grown Actinobacillus pleuropneumoniae ([…]); summary of the method: as §1
Staphylococcus aureus = assay: In vitro antibacterial activity against aerobically grown Staphylococcus aureus (54B004); summary of the method: as §2
Salmonella enterica = assay: In vitro antibacterial activity against aerobically grown Salmonella choleraesuis (58B015)
Escherichia coli [5] = assay: Escherichia coli DNA cleavage endpoint value which is the minimum amount required (in micro g/mL) to induce detectable cleavage of supercoiled pBR322 substrate to linear form (gyrase); details: read-out: MIC
Summary of the method: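 DNA gyrase A and B subunits were purified from E. coli overproducers. About 2 units of holoenzyme were incubated with pBR322 in Tris-HCl pH 7.5 containing MgCl2, spermidine, DTT, 0.2 mM ATP, BSA and tRNA. Drug was added as 2-fold serial dilutions, and reactions ran for 60 min at 25 °C. Reactions were stopped with SDS and proteinase K, then run on agarose and stained with ethidium. The endpoint was the lowest concentration giving detectable linear DNA.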

[6] = In vitro antibacterial activity against Aerobically grown Pasteurella haemolytica (59B018); details: Mannheimia haemolytica; summary of the method: as §2

SMILES	MIC (Trueperella pyogenes)	MIC (Phocaeicola vulgatus)	MIC [1]	MIC [2]	MIC (Escherichia coli [3])	MIC (Pasteurella multocida)	MIC (Clostridium perfringens)	MIC [4]	MIC (Staphylococcus aureus)	MIC (Salmonella enterica)	minimum concentration inducing gyrase-mediated DNA cleavage (Escherichia coli [5])	MIC [6]
O=C(O)c1cn(-c2ccc(F)cc2F)c2c(F)c(N3C[C@@H]4C[C@H]3CN4)c(F)cc2c1=O	0.78 µg/mL (≈ 1.8 µM)	1.56 µg/mL (≈ 3.6 µM)	1.56 µg/mL (≈ 3.6 µM)	3.13 µg/mL (≈ 7.22 µM)	0.05 µg/mL (≈ 0.115 µM)	0.01 µg/mL (≈ 0.0231 µM)	0.2 µg/mL (≈ 0.462 µM)	0.02 µg/mL (≈ 0.0462 µM)	0.39 µg/mL (≈ 0.9 µM)	0.1 µg/mL (≈ 0.231 µM)	0.78 µg/mL	0.05 µg/mL (≈ 0.115 µM)
C=Cn1cc(C(=O)O)c(=O)c2cc(F)c(N3CCN4CCC3CC4)cc21	3.13 µg/mL (≈ 8.76 µM)	3.13 µg/mL (≈ 8.76 µM)	1.56 µg/mL (≈ 4.37 µM)	0.39 µg/mL (≈ 1.09 µM)	0.1 µg/mL (≈ 0.28 µM)	0.05 µg/mL (≈ 0.14 µM)	0.2 µg/mL (≈ 0.56 µM)	0.02 µg/mL (≈ 0.056 µM)	0.2 µg/mL (≈ 0.56 µM)	0.1 µg/mL (≈ 0.28 µM)	0.39 µg/mL	0.05 µg/mL (≈ 0.14 µM)
CN1[C@@H]2CC[C@H]1CN(c1c(F)cc3c(=O)c(C(=O)O)cn(C4CC4)c3c1F)C2	1.56 µg/mL (≈ 4.01 µM)	25 µg/mL (≈ 64.2 µM)	3.13 µg/mL (≈ 8.04 µM)	0.78 µg/mL (≈ 2 µM)	0.2 µg/mL (≈ 0.514 µM)	0.1 µg/mL (≈ 0.257 µM)	0.78 µg/mL (≈ 2 µM)	0.39 µg/mL (≈ 1 µM)	0.39 µg/mL (≈ 1 µM)	0.39 µg/mL (≈ 1 µM)	0.78 µg/mL	0.1 µg/mL (≈ 0.257 µM)
CN1[C@@H]2CC[C@H]1CN(c1cc3c(cc1F)c(=O)c(C(=O)O)cn3C)C2	3.13 µg/mL (≈ 9.06 µM)	12.5 µg/mL (≈ 36.2 µM)	> 25 µg/mL	0.78 µg/mL (≈ 2.26 µM)	3.13 µg/mL (≈ 9.06 µM)	0.78 µg/mL (≈ 2.26 µM)	1.56 µg/mL (≈ 4.52 µM)	0.78 µg/mL (≈ 2.26 µM)	0.2 µg/mL (≈ 0.579 µM)	3.13 µg/mL (≈ 9.06 µM)	3.12 µg/mL	0.2 µg/mL (≈ 0.579 µM)
CN1C[C@@H]2C[C@H]1CN2c1nc2c(cc1F)c(=O)c(C(=O)O)cn2-c1ccc(F)cc1	> 3.13 µg/mL	3.13 µg/mL (≈ 7.59 µM)	> 1.56 µg/mL	3.13 µg/mL (≈ 7.59 µM)	0.2 µg/mL (≈ 0.485 µM)	0.02 µg/mL (≈ 0.0485 µM)	0.39 µg/mL (≈ 0.946 µM)	0.1 µg/mL (≈ 0.242 µM)	0.2 µg/mL (≈ 0.485 µM)	0.2 µg/mL (≈ 0.485 µM)	1.56 µg/mL	0.05 µg/mL (≈ 0.121 µM)
CN1C[C@@H]2C[C@H]1CN2c1cc2c(cc1F)c(=O)c(C(=O)O)cn2-c1ccc(F)cc1F	0.78 µg/mL (≈ 1.82 µM)	0.78 µg/mL (≈ 1.82 µM)	1.56 µg/mL (≈ 3.63 µM)	> 3.13 µg/mL	0.1 µg/mL (≈ 0.233 µM)	0.01 µg/mL (≈ 0.0233 µM)	0.2 µg/mL (≈ 0.466 µM)	0.005 µg/mL (≈ 0.0116 µM)	0.1 µg/mL (≈ 0.233 µM)	0.2 µg/mL (≈ 0.466 µM)	0.78 µg/mL	0.05 µg/mL (≈ 0.116 µM)
O=C(O)c1cn(-c2ccc(F)cc2)c2c(F)c(N3C[C@@H]4C[C@H]3CN4)c(F)cc2c1=O	> 3.13 µg/mL	> 3.13 µg/mL	> 1.56 µg/mL	0.78 µg/mL (≈ 1.88 µM)	0.1 µg/mL (≈ 0.241 µM)	0.1 µg/mL (≈ 0.241 µM)	0.2 µg/mL (≈ 0.481 µM)	0.1 µg/mL (≈ 0.241 µM)	0.78 µg/mL (≈ 1.88 µM)	0.2 µg/mL (≈ 0.481 µM)	0.78 µg/mL	0.1 µg/mL (≈ 0.241 µM)
CCn1cc(C(=O)O)c(=O)c2cc(F)c(N3C[C@H]4CC[C@@H](C3)N4C)c(F)c21	6.25 µg/mL (≈ 16.6 µM)	> 25 µg/mL	12.5 µg/mL (≈ 33.1 µM)	6.25 µg/mL (≈ 16.6 µM)	0.78 µg/mL (≈ 2.07 µM)	0.2 µg/mL (≈ 0.53 µM)	1.56 µg/mL (≈ 4.13 µM)	0.2 µg/mL (≈ 0.53 µM)	0.39 µg/mL (≈ 1.03 µM)	1.56 µg/mL (≈ 4.13 µM)	3.12 µg/mL	0.39 µg/mL (≈ 1.03 µM)
O=C(O)c1cn(C2CC2)c2c(F)c(N3CCN4CCC3CC4)c(F)cc2c1=O	0.39 µg/mL (≈ 1 µM)	0.1 µg/mL (≈ 0.257 µM)	0.39 µg/mL (≈ 1 µM)	0.78 µg/mL (≈ 2 µM)	0.01 µg/mL (≈ 0.0257 µM)	0.002 µg/mL (≈ 0.00514 µM)	0.1 µg/mL (≈ 0.257 µM)	0.01 µg/mL (≈ 0.0257 µM)	0.05 µg/mL (≈ 0.128 µM)	0.01 µg/mL (≈ 0.0257 µM)	0.39 µg/mL	0.01 µg/mL (≈ 0.0257 µM)
CNn1cc(C(=O)O)c(=O)c2cc(F)c(N3CCN4CCC3CC4)cc21	6.25 µg/mL (≈ 17.3 µM)	> 25 µg/mL	12.5 µg/mL (≈ 34.7 µM)	3.13 µg/mL (≈ 8.69 µM)	0.39 µg/mL (≈ 1.08 µM)	0.1 µg/mL (≈ 0.277 µM)	0.78 µg/mL (≈ 2.16 µM)	< 0.05 µg/mL	1.56 µg/mL (≈ 4.33 µM)	1.56 µg/mL (≈ 4.33 µM)	1.56 µg/mL	0.1 µg/mL (≈ 0.277 µM)
CCn1cc(C(=O)O)c(=O)c2cc(F)c(N3C[C@@H]4C[C@H]3CN4)cc21	3.13 µg/mL (≈ 9.45 µM)	> 3.13 µg/mL	1.56 µg/mL (≈ 4.71 µM)	1.56 µg/mL (≈ 4.71 µM)	0.78 µg/mL (≈ 2.35 µM)	0.2 µg/mL (≈ 0.604 µM)	0.39 µg/mL (≈ 1.18 µM)	0.39 µg/mL (≈ 1.18 µM)	> 1.56 µg/mL	0.39 µg/mL (≈ 1.18 µM)	3.12 µg/mL	0.39 µg/mL (≈ 1.18 µM)
O=C(O)c1cn(C2CC2)c2c(Cl)c(N3C[C@@H]4C[C@H]3CN4)c(F)cc2c1=O	0.39 µg/mL (≈ 1.03 µM)	0.1 µg/mL (≈ 0.265 µM)	0.39 µg/mL (≈ 1.03 µM)	1.56 µg/mL (≈ 4.13 µM)	0.02 µg/mL (≈ 0.0529 µM)	0.005 µg/mL (≈ 0.0132 µM)	0.1 µg/mL (≈ 0.265 µM)	0.005 µg/mL (≈ 0.0132 µM)	0.2 µg/mL (≈ 0.529 µM)	0.02 µg/mL (≈ 0.0529 µM)	0.09 µg/mL	0.005 µg/mL (≈ 0.0132 µM)
CN1[C@@H]2CC[C@H]1CN(c1c(F)cc3c(=O)c(C(=O)O)cn(C4CC4)c3c1Cl)C2	3.13 µg/mL (≈ 7.71 µM)	0.78 µg/mL (≈ 1.92 µM)	> 1.56 µg/mL	> 3.13 µg/mL	0.39 µg/mL (≈ 0.961 µM)	0.05 µg/mL (≈ 0.123 µM)	0.78 µg/mL (≈ 1.92 µM)	0.2 µg/mL (≈ 0.493 µM)	0.39 µg/mL (≈ 0.961 µM)	0.78 µg/mL (≈ 1.92 µM)	1.56 µg/mL	0.2 µg/mL (≈ 0.493 µM)
O=C(O)c1cn(-c2ccc(F)cc2)c2cc(N3CCN4CCCC3C4)c(F)cc2c1=O (configuration not stated)	3.13 µg/mL (≈ 7.36 µM)	0.39 µg/mL (≈ 0.917 µM)	1.56 µg/mL (≈ 3.67 µM)	0.2 µg/mL (≈ 0.47 µM)	0.1 µg/mL (≈ 0.235 µM)	0.01 µg/mL (≈ 0.0235 µM)	0.2 µg/mL (≈ 0.47 µM)	0.05 µg/mL (≈ 0.118 µM)	0.1 µg/mL (≈ 0.235 µM)	0.2 µg/mL (≈ 0.47 µM)	0.78 µg/mL	0.05 µg/mL (≈ 0.118 µM)
CN1C2CC[C@@H]1CCN(c1cc3c(cc1F)c(=O)c(C(=O)O)cn3CCF)C2	> 3.13 µg/mL	> 3.13 µg/mL	1.56 µg/mL (≈ 3.99 µM)	> 3.13 µg/mL	1.56 µg/mL (≈ 3.99 µM)	0.39 µg/mL (≈ 0.996 µM)	1.56 µg/mL (≈ 3.99 µM)	0.39 µg/mL (≈ 0.996 µM)	0.78 µg/mL (≈ 1.99 µM)	> 1.56 µg/mL	3.12 µg/mL	1.56 µg/mL (≈ 3.99 µM)
CN1[C@@H]2CCC[C@H]1CN(c1cc3c(cc1F)c(=O)c(C(=O)O)cn3C1CC1)C2.Cl	3.13 µg/mL	1.56 µg/mL	1.56 µg/mL	> 3.13 µg/mL	0.39 µg/mL	0.05 µg/mL	0.39 µg/mL	0.1 µg/mL	0.2 µg/mL	0.39 µg/mL	1.56 µg/mL	0.2 µg/mL
